APP 5'UTR act: activators of APP 5'UTR luciferase reporter, primary screen, SH-SY5Y cells | SH-SY5Y APP 5'UTR luciferase reporter, luminescence; zero percent = DMSO vehicle wells | activation, % at 2 µM | 1% of 190,000 active;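 active = activation above a set limit, based on mean plus 3 SD of controls, cut at about 140% in these data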
STAT1 blocker: STAT1 signaling inhibitors, primary screen, cell-based, HTS, luciferase reporter | 0.35% of 200,000 active | inhibition, % at 5.5 µM | NIH 3T3 STAT1-luciferase reporter, IFN-gamma, luminescence;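 active = inhibition above a set limit, the mean inhibition across all tested compounds plus 3 SD, cut at about 34% in these data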
STAT1 activator: STAT1 signaling activators, primary screen, cell-based, HTS, luciferase reporter; activation (% of control), % at 5.5 µM; 2.6% of 200,000 active; NIH 3T3 STAT1-luciferase reporter, IFN-gamma, luminescence; 100% = IFN-gamma alone, no compound;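 active = activation above the screen-wide mean activation plus 3 SD, cut at about 130% in these data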
STAT3 act: IL-6 driven STAT3 reporter potentiators, primary screen, U3A cells, luciferase, luminescence, MLSCN library | IL-6 STAT3-luciferase reporter; 100% = signal with IL-6 EC80 alone | activation (% of control), % at 5.6 µM | 0.91% of 190,000 active;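 active = activation above the screen-wide mean of compound activation plus 3 SD, cut at about 130% in these data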
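Material: STAT3-luciferase reporter U3A cells; Probe or stimulus: IL-6 (33 ng/mL); Incubation: compound pre-incubation 1 h before IL-6, then 6 h stimulation at 37 °C; Technique: luminescence from STAT3-driven luciferase reporter; Evaluation: % activation versus median of IL-6-stimulated wells; Controls: IL-6-only high control.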
NF-kB neuron act: activators of NF-kB expression in neurons, primary screen, cell-based, HTS. human neuronal cells, NF-kB reporter expression; stronger effect = higher value. fold change at 12.5 µM. 1.6% of 190,000 active. AID 1239, 2008; in the data active = fold change above about 3.3
STAT3 inh-1: IL-6 driven STAT3 reporter inhibitors, primary screen, U3A cells, luciferase, luminescence, MLSCN library; IL-6 STAT3-luciferase reporter; host cell line lacks STAT1; inhibition, % at 5.5 µM; 0.89% of 190,000 active;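 active = inhibition above the mean inhibition across all screened compounds plus 3 SD, cut at about 44% in these data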
STAT3 inh-2: STAT3 reporter inhibitors, retest of hits, confirmation, U3A cells, luciferase, luminescence | IL-6 STAT3 luciferase reporter; cell line lacks STAT1 | shares compounds with STAT3 inh-1 | inhibition, % at 5.7 µM | 45% of 1,200 active;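 active = inhibition above the hit cutoff computed for the primary STAT3 screen, cut at about 44% in these data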
NFkB inh STAT3ct: NF-kB reporter inhibitors in human cells, confirmation, counter-screen for STAT3 inhibitor project, cell-based, HEK293T, luciferase, TNF-alpha stimulus; AID 1308, 2008; TNF-alpha induced; 36% of 1,200 active; shares compounds with STAT3 inh-1; inhibition, % at 5.7 µM;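 active = inhibition above the mean of solvent-only control wells plus 3 SD, cutoff set per campaign, cut at about 13% in these data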
STAT1 inh 2: STAT1 reporter inhibitors, IFN-gamma induced, confirmation, counter-screen for STAT3 inhibitor project, cell-based, NIH 3T3, luciferase luminescence | NIH 3T3 STAT1-luciferase reporter | 27% of 1,200 active | AID 1317, 2008 | inhibition, % at 5.7 µM | shares compounds with STAT3 inh-1;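 active = inhibition above the mean plus 3 SD of solvent-only control wells, limit set per screening run, cut at about 16% in these data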
Hits are given with their value; n = inactive; x = no result given. In the library only some 4.9% were active in any assay of this set; here they are far more common.

SMILES | APP 5'UTR act | STAT1 blocker | STAT1 activator | STAT3 act | NF-kB neuron act | STAT3 inh-1 | others
COc1ccc(N/N=C/c2c(O)n(-c3cccc(C)c3)c(=O)[nH]c2=O)cc1 | n | n | n | n | n | n
COc1ccc(NP(=O)(Nc2ccc(OC)cc2)Oc2ccccc2)cc1 | n | n | n | n | n | n
CC(C)c1oc(=O)cc2c1[C@@H](O)[C@H]1OC(=O)[C@@]3(C)C[C@@H](O)[C@@H](O)[C@@]2(C)C13 (some centres undefined) | n | n | n | n | 7 | n
CN1C(=O)/C(=C\c2ccc(N3CCCCC3)o2)C(=O)NC1=S | n | n | 133 | n | n | n
COc1ccc2nc(NC3=NCCN3)sc2c1 | n | n | 140 | n | n | n
Cc1cc(C=C2C(=O)NC(=S)NC2=O)c(C)n1C1CCCC1 | n | n | 136 | n | n | n
CC1(C)NCCN2C(=O)CSC21 (centres undefined) | n | n | n | n | n | n
CNc1cc(Cl)c2nonc2c1[N+](=O)[O-] | n | n | 141 | n | n | n
CC1CC(C)CN(CC(=O)c2ccc(OC(F)F)cc2)C1 (centres undefined) | n | n | n | n | n | n
NC(=S)N/N=C/c1coc2ccccc2c1=O | n | n | n | n | n | n
COc1ccc(P2(=O)Nc3ccccc3N2)cc1 | 171 | n | n | n | n | n
O=C(c1cc(-c2ccccc2)on1)N1CCC2(CC1)OCCO2 | n | n | 137 | n | 5.2 | n
O=C(COc1ccc2ccccc2c1)N1CCN(Cc2c[nH]c3ccccc23)CC1 | n | n | n | n | n | n
C[N+]12CCC(CC1)C(C(O)(c1ccccc1)c1cccs1)C2 (centres undefined) | n | n | n | n | 4.1 | n
O=C(Nc1ccncc1)c1cccn(Cc2ccccc2)c1=O | n | n | n | n | n | 79 | STAT3 inh-2=74;NFkB inh STAT3ct=17;STAT1 inh 2=n
COc1ccc(N/N=C/c2c(O)n(-c3ccc(C)c(C)c3)c(=O)[nH]c2=O)cc1 | n | n | n | n | n | 48 | STAT3 inh-2=n;NFkB inh STAT3ct=n;STAT1 inh 2=n
COc1ccc(/C=C2/C(=O)NC(=O)N(c3ccc(C)c(C)c3)C2=O)cc1CN1C(=O)c2ccccc2C1=O | n | n | n | n | n | n
c1ccc2c(CN3CCCCCC3)c[nH]c2c1 | n | n | n | n | n | n
C[C@H]1CCC[C@H](O)CCCCCc2cc(O)cc(O)c2C(=O)O1 | n | n | n | n | n | n
CC(C)c1oc(=O)cc2c1[C@@H](O)[C@H]1OC(=O)[C@@]3(C)CC[C@@H](O)[C@@]2(C)C13 (some centres undefined) | n | n | n | n | 3.3 | n
Clc1ccccc1Nc1ncnc(-n2cccc2)n1 | n | n | 136 | n | n | n
CN(C)c1cccc2c(C#N)ccc(N(C)C)c12 | n | n | n | n | n | n
CC(C)CN(CC(C)C)C(=O)C1C2c3ccccc3C(c3ccccc32)C1C(=O)O (centres undefined) | n | n | n | n | n | n
Nc1c2c(nc3sc4c(c13)CCCC4)CCCC2 | n | n | n | n | n | n
COC(=O)[C@@H]1C[C@@]1(C)[C@@H](NP(=O)(c1ccccc1)c1ccccc1)c1ccccc1 | n | n | n | n | n | n
SMILES | APP 5'UTR act | STAT1 blocker | STAT1 activator | STAT3 act | NF-kB neuron act | STAT3 inh-1 | others
CNC(=O)Oc1ccc(-c2cn3cc(C)ccc3n2)cc1 | n | 82 | n | n | 5 | 106
CN1CCN(c2ncnc3ccc(Br)cc23)CC1 | n | n | n | n | n | n
CN1OC[C@@H]2COc3ccc4ccccc4c3[C@@H]21 | n | n | n | n | n | n
Cc1cc(C)cc(N2C(=O)NC(=O)/C(=C\C=C\c3ccco3)C2=O)c1 | n | n | n | n | n | n
Cc1ccc2nc(N3CCN(C)CC3)[nH]c2c1 | n | n | 133 | n | n | n
C[C@H]1CCC/C=C/C2C[C@H](O)CC2[C@H](O)/C=C/C(=O)O1 (some centres undefined) | n | 46 | n | n | n | 93
CC1=NN(Cc2c[nH]c3ccccc23)C(C)(C)C1 | n | n | n | n | n | n
CC1CCC/C=C/C2CC(O)CC2C(O)/C=C/C(=O)O1 (centres undefined) | n | 53 | n | n | n | 89
CN1/C(=C\C=C\C2=[N+](C)c3ccc4ccccc4c3C2(C)C)C(C)(C)c2ccccc21 | n | 72 | n | n | n | 103
O=C(COc1ccc(Br)cc1)N1CCN(Cc2c[nH]c3ccccc23)CC1 | n | n | n | 135 | n | n
O=C(COC(=O)c1cccc(O)c1)Nc1ccc(Cl)cc1C(=O)c1ccccc1 | n | n | n | n | n | n
CCOC(=O)C1(CCOc2ccccc2)CCN(C2Cc3ccccc3C2)CC1 | n | n | n | n | n | n
CC1(C)C[C@H]2C=C(C=O)[C@]3(C=O)C[C@]3(C)[C@H]2C1 | n | n | n | n | n | n
Nc1ccccc1C(=O)OCc1ccc([N+](=O)[O-])cc1 | n | n | 136 | n | n | n
CN(C)c1ccc(C(=O)c2ccc(N(C)C)cc2)cc1 | x | n | 134 | n | n | n
O=C(Nc1ccccc1)c1cccn(Cc2ccccc2)c1=O | n | n | 132 | n | n | n
Cc1nc2c(=O)n(C)c(=O)nc-2n(C)n1 | n | 92 | n | n | n | 107
C=CCN1C(=O)/C(=C\c2ccc(N3CCOCC3)o2)C(=O)NC1=S | n | n | n | n | n | n
Nc1c2c(nc3sc4c(c13)CCCC4)CCCCC2 | n | n | n | n | 3.8 | n
O=C(c1cc2ccccn2n1)N1CCC2(CC1)OCCO2 | n | n | n | n | n | n
Cc1cc(C)cc(N2C(=O)NC(=O)/C(=C/c3cccn3-c3ccc(Cl)cc3)C2=O)c1 | n | n | n | n | n | n
Cc1cccc(N2C(=O)NC(=O)/C(=C\c3cccn3-c3ccc(Cl)cc3)C2=O)c1 | n | 34 | n | n | n | n
